In ChEMBL document CHEMBL4052588, “Design of a Biased Potent Small Molecule Inhibitor of the Bromodomain and PHD Finger-Containing (BRPF) Proteins Suitable for Cellular and in Vivo Studies” (J Med Chem, 2017):
pIC50, pKd: −log10 of the molar value.

Assays:
[1] = Growth inhibition of human MOLP8 cells after 72 hrs; format: functional; conditions: MOLP-8, 72 h
[2] = Apparent permeability across apical side to basolateral side in human Caco2 cells at 10 uM after 2 hrs by LC-MS/MS analysis; format: ADME, cell-based; conditions: Caco-2
HCC1187 = experiment: Growth inhibition of human HCC1187 cells after 72 hrs; format: functional; conditions: HCC1187, 72 h
[3] = target: Bromodomain-containing protein 4 (Homo sapiens, UniProt O60885); experiment: Inhibition of human His tagged BRD4-BD1 incubated for 30 mins followed by addition of biotinylated peptide and further incubation for 30 mins measured by AlphaScreen assay
SK-CO-1 = experiment: Growth inhibition of human SKCO1 cells after 72 hrs; format: functional; conditions: SK-CO-1, 72 h
LoVo = experiment: Growth inhibition of human LoVo cells after 72 hrs; format: functional
[4] = Growth inhibition of human OCUM1 cells after 72 hrs; format: functional; conditions: OCUM1, 72 h
[5] = Growth inhibition of human C99 cells after 72 hrs; format: functional; conditions: C99, 72 h
MV4-11 = experiment: Growth inhibition of human MV4-11 cells after 72 hrs; format: functional; conditions: MV4-11, 72 h
OCI-AML2 = experiment: Growth inhibition of human OCI-AML2 cells after 72 hrs; format: functional; conditions: OCI-AML2, 72 h
[6] = Intrinsic clearance in mouse liver microsomes; format: ADME, microsome; conditions: read-out: CLH
[7] = target: T1, Bromodomain-containing protein 9 (Homo sapiens, UniProt Q9H8M2); experiment: Inhibition of human His tagged BRD9 incubated for 30 mins followed by addition of biotinylated peptide and further incubation for 30 mins measured by AlphaScreen assay
T1 sequence (Q9H8M2 whole entry): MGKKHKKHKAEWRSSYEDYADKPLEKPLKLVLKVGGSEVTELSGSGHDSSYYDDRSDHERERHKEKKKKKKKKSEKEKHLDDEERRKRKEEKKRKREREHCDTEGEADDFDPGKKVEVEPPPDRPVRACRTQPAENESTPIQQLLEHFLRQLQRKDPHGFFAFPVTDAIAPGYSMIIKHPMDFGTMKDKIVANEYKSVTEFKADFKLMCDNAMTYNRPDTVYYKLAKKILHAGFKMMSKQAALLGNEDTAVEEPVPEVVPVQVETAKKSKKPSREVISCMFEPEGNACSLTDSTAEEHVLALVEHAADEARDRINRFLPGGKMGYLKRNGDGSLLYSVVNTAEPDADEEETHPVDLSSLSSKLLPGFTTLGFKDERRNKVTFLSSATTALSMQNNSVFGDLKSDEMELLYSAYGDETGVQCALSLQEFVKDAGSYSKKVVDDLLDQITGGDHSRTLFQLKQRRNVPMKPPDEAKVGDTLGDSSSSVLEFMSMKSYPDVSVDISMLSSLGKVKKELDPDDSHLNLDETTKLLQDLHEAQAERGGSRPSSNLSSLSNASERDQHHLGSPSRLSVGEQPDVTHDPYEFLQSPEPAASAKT

Peregrin = target: T2, Peregrin (Homo sapiens, UniProt P55201); experiment: Inhibition of human His tagged BRPF1 incubated for 30 mins followed by addition of biotinylated peptide and further incubation for 30 mins measured by AlphaScreen assay
T2 sequence (P55201 whole entry): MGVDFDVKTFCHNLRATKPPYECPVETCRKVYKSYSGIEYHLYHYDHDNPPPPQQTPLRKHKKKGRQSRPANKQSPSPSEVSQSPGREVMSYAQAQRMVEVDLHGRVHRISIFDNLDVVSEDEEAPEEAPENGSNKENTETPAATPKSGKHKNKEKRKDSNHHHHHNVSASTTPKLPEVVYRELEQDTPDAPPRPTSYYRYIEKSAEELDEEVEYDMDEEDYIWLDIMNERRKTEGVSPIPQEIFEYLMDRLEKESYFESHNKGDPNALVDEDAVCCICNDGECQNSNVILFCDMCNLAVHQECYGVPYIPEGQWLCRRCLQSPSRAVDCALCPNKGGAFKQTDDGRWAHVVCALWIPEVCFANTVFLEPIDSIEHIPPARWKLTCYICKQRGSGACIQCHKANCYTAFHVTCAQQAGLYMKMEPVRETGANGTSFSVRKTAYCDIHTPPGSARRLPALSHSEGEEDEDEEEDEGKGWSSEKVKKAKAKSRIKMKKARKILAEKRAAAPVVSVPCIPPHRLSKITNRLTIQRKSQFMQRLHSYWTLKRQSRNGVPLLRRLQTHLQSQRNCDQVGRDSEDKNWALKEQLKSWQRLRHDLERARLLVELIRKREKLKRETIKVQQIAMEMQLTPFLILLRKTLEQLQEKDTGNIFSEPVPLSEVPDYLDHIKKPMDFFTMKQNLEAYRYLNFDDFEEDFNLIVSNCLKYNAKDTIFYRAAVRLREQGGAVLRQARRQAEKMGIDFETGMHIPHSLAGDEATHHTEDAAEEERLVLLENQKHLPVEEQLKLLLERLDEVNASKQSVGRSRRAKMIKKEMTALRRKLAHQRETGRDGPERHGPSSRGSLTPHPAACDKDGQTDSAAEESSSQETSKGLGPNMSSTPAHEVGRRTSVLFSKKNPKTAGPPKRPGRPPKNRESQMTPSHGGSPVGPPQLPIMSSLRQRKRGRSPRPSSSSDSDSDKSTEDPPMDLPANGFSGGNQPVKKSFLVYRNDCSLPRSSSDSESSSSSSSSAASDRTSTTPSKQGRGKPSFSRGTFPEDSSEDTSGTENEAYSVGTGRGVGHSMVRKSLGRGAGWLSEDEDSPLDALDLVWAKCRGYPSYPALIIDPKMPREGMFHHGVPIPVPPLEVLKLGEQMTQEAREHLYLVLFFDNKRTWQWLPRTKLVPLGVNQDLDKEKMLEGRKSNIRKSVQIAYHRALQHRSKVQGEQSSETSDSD
How it was run: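 Independent AlphaScreen biochemical confirmation of BRPF bromodomain inhibition, with BRD9 and BRD4(BD1) as counter-screens. Test compound was serially diluted from a 100 mM DMSO stock.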

HepG2 = experiment: Growth inhibition of human HepG2 cells after 72 hrs; format: functional; conditions: HepG2, 72 h
[8] = target: T1, Bromodomain-containing protein 9; experiment: Binding affinity to human BRD9 by isothermal titration calorimetry
[9] = Growth inhibition of human SW403 cells after 72 hrs; format: functional; conditions: SW-403, 72 h
[10] = target: E3 ubiquitin-protein ligase TRIM33 (Homo sapiens, UniProt Q9UPN9); experiment: Inhibition of human TRIM33 expressed in Escherichia coli BL21 after 1 hr by BROMOscan assay
Chain of E3 ubiquitin-protein ligase TRIM33 (Q9UPN9 whole entry): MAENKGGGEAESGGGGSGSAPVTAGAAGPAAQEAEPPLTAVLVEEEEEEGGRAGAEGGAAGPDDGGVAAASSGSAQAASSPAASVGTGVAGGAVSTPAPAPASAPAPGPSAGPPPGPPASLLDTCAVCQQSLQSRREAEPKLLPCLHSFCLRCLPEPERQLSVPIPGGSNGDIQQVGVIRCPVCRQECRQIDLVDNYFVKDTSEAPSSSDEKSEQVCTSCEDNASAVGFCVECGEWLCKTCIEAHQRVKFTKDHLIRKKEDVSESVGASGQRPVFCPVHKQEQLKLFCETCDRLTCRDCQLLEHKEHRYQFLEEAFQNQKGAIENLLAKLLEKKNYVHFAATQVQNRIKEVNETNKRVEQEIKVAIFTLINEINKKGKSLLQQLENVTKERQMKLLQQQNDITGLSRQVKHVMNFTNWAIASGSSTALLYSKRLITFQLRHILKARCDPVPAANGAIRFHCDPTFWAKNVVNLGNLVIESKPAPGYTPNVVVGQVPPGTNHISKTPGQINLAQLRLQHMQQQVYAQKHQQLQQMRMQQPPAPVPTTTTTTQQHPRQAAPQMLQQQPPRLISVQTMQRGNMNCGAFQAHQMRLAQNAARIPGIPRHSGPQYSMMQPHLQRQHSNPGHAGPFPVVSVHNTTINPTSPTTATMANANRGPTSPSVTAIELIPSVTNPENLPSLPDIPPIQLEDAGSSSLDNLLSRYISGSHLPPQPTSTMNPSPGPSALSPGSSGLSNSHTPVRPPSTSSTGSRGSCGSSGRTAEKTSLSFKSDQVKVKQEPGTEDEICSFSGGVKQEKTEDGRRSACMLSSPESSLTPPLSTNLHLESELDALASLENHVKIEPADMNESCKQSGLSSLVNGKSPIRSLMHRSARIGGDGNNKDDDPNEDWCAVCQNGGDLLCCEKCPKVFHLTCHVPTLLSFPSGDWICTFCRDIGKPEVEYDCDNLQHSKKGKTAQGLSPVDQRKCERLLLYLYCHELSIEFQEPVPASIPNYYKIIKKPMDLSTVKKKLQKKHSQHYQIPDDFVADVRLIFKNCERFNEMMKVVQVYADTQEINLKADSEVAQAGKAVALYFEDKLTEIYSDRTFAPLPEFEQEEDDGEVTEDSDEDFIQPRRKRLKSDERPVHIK

CREB-binding protein = CREB-binding protein (Homo sapiens, UniProt Q92793); experiment: Inhibition of human CREBBP expressed in Escherichia coli BL21 after 1 hr by BROMOscan assay
Chain of CREB-binding protein (Q92793 whole entry): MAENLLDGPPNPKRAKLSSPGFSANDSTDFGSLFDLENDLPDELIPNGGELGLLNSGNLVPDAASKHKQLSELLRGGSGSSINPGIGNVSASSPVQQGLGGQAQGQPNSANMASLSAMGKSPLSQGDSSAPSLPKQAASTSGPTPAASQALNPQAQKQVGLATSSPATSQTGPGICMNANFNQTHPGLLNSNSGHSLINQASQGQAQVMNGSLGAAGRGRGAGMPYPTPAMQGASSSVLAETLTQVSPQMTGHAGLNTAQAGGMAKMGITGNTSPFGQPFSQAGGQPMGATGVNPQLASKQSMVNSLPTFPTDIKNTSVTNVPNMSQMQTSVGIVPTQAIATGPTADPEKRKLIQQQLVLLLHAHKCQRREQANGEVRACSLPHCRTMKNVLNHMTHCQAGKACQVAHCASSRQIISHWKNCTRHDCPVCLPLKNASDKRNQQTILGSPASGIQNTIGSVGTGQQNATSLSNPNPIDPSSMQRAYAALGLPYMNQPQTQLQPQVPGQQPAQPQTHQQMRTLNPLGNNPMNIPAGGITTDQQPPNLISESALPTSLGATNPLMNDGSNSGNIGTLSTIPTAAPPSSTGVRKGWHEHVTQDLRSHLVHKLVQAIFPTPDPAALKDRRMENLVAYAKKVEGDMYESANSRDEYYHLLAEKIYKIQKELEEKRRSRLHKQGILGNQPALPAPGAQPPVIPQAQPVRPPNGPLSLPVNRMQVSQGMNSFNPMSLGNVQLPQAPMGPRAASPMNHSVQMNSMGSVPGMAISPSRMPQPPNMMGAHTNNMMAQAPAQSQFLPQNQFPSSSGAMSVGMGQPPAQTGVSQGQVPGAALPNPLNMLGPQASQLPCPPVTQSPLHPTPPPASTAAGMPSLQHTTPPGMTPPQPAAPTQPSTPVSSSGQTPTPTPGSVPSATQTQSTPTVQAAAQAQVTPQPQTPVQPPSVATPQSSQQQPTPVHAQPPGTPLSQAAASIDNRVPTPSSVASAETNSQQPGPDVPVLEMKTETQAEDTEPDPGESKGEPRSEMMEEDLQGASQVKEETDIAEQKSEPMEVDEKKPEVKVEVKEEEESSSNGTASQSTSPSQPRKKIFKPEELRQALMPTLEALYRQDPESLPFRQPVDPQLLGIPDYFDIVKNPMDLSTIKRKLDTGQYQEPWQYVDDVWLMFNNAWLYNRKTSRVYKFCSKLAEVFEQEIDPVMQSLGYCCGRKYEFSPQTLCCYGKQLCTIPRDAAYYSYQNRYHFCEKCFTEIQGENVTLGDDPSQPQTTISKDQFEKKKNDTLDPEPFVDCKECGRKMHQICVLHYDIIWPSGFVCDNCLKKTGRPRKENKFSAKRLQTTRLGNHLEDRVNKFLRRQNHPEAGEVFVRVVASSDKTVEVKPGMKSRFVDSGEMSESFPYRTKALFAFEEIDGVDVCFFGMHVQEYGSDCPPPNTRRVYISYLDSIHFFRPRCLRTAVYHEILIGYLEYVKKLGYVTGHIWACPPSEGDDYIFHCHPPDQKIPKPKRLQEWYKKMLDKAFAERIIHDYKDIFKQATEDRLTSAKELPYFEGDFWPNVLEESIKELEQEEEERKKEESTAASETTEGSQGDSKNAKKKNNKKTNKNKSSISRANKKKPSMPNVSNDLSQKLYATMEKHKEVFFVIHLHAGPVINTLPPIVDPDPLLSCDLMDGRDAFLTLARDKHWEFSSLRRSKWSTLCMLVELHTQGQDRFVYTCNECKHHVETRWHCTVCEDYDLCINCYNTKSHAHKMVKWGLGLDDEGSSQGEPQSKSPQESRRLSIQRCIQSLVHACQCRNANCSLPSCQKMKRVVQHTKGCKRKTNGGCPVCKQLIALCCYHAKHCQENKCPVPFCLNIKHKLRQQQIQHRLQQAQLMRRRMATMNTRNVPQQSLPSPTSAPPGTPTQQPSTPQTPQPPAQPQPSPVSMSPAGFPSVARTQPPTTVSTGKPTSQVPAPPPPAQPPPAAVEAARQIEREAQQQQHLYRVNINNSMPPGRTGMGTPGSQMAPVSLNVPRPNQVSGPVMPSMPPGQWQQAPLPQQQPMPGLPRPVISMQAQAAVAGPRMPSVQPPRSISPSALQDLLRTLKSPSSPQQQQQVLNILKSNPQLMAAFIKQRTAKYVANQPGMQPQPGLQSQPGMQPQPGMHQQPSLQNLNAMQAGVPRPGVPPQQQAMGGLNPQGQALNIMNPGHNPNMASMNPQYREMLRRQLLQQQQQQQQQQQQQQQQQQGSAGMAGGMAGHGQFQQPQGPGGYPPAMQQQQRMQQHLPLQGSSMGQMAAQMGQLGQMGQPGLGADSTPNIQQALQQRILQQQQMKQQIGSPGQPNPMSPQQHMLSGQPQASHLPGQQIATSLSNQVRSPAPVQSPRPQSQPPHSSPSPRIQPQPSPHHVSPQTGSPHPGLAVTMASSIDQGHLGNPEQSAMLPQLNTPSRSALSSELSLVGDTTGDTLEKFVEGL

Row | Papp A→B at 2 h, 10 µM [2] [×10⁻⁶ cm/s] | GI50 (HCC1187) [µM] | pIC50 [3] | GI50 (SK-CO-1) [µM] | GI50 (LoVo) [µM] | GI50 (MV4-11) [µM] | GI50 (OCI-AML2) [µM] | microsomal CLint [6] [µL/min/mg] | pIC50 [7] | pIC50 (Peregrin) | GI50 (HepG2) [µM] | pKd [8] | pIC50 [10] | pIC50 (CREB-binding protein) | SMILES | GI50 [1] [µM] | GI50 [4] [µM] | GI50 [5] [µM] | GI50 [9] [µM]
1 | 10 | 1 to 10 | < 4.70 | 1 to 10 | 1 to 10 | 9.9 | 1.3 | 14 | 5.96 | 6.85 | 1 to 10 | 5.95 | – | – | Cc1cc2cc(NS(=O)(=O)c3ccc(C#N)cc3)ccc2n(C)c1=O | 1 to 10 | 1 to 10 | 1 to 10 | 1 to 10
2 | – | – | < 4.70 | – | – | – | – | – | < 4.70 | < 4.70 | – | – | < 4.00 | < 4.00 | CCc1cc2cc(NS(=O)(=O)c3ccc(C#N)cc3)ccc2n(CC)c1=O | – | – | – | –
